Assay outcomes deposited in PubChem BioAssay by several laboratories.
This is a sample that favours compounds with a hit; in the whole collection about 1.3% have one here.
ASAP1 inh: inhibitors of human ASAP1 ArfGAP activity, primary screen, biochemical, fluorescence polarization; inhibition, % at 16.5 µM; hit rate 0.19% among 360,000; ASAP1-stimulated ARF1 GTP hydrolysis, GDP FP detection; in the data active = inhibition above about 25%;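 note: 0% = vehicle with enzyme and substrate and 100% = no enzyme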
Target sequence (Q9ULH1 325-724 limits assumed): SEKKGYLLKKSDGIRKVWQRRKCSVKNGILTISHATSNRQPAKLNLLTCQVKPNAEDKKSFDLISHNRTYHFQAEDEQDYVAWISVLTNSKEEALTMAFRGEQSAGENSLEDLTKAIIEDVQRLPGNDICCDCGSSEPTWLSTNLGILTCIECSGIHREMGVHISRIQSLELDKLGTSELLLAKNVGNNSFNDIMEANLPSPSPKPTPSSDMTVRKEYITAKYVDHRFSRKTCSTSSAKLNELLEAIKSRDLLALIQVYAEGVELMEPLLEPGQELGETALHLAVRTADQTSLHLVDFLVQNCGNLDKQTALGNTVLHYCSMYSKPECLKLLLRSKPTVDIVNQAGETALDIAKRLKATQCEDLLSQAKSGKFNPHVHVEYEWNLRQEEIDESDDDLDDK
Casp6 inh: human caspase-6 inhibitors, primary screen, biochemical, VEID-R110 fluorescence, single point, set 2 | inhibition, % at 12.5 µM | P55212 | AID 686996, 2013 | purified caspase-6, Z-VEID-R110 cleavage fluorescence | hit rate 0.53% among 350,000;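 active = mean inhibition across replicates at least about 35%, with every replicate also reaching that limit, limit read from the data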;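 note: 0% = median of neutral control wells and 100% = no fluorescence left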
LEDGF integ inh: blockers of LEDGF/p75-dependent integrase strand transfer – biochemical, TR-FRET, high throughput, primary screen | HIV-1 integrase (with human LEDGF/p75) | TR-FRET IN-LEDGF/p75 DNA integration, Eu/Cy5 | inhibition, % at 3.7 µM | hit rate 0.64% among 370,000 | AID 743269, 2014;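 active = inhibition above the screen-wide mean plus 3 SD, cut at about 13% in these data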;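 note: signal is the Cy5 over europium emission ratio at 671 and 618 nm; 0% = plate median of compound wells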
ARFGAP1 inhibitor: inhibitors of rat ARFGAP1 GAP activity, primary screen, biochemical, fluorescence polarization, GDP tracer | ADP-ribosylation factor GTPase-activating protein 1 (Rattus norvegicus), Q62848 | Arfgap1-stimulated ARF1 GTP hydrolysis, GDP FP detection | inhibition, % at 16.5 µM | hit rate 0.26% among 360,000;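 active = inhibition above a per-plate limit, mean inhibition of low control wells plus 3 SD, cut at about 25% in these data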;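 note: 0% = DMSO wells with enzyme and 100% = wells lacking Arfgap1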
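material = rat Arfgap1 catalytic domain, aa 1-136 | also added = human ARF1(Δ1-17)-GTP substrate | compound dosing = one concentration, 16.5 µM, DMSO 1.26% | times = GTP hydrolysis reaction 2 h at 25 °C | measured by = FP, GDP Alexa 633 tracer displaced from anti-GDP antibody, 620/688 nm | evaluation = percent inhibition of Arfgap1-stimulated GTP hydrolysis | replication = single well per compound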
TDP2 inh: human TDP2 enzyme inhibitors, primary screen, biochemical, epi absorbance, recombinant enzyme. T5PNP hydrolysis, p-nitrophenol absorbance 415 nm. inhibition, % at 12.8 µM. hit rate 0.34% among 370,000;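 active = inhibition above the mean of all tested compounds plus 3 SD, set per campaign, cut at about 25% in these data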;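 note: 0% = DMSO with enzyme and 100% = buffer with substrate but no TDP2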
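Evaluation: % inhibition relative to enzyme-containing and enzyme-free wells. Material: recombinant human TDP2. Benchmarks: enzyme-free and DMSO wells. Timing: enzyme reaction with compound for 2 h at 37 °C. Compound dosing: 12.8 µM only. Measured by: p-Nitrophenol epi absorbance. Reagent: T5PNP substrate at 5 mM, a TopII-DNA adduct mimic. Replication: single well per compound.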
IN multimer act: HIV-1 IN multimer formation enhancers, counter-screen for LEDGF/p75 integration inhibitor project, biochemical, TR-FRET; TR-FRET HIV-1 integrase multimerization; shares compounds with LEDGF integ inh; activation, % at 7.7 µM; hit rate 17% among 2,000; in the data active = activation above about 8.9%
TRFRET interf: TR-FRET optical interference artefacts, confirmation, artefact control for LEDGF/p75-dependent integration inhibitor project, biochemical, HIV-1 IN multimerization | shares compounds with LEDGF integ inh | TR-FRET optical interference counterscreen | inhibition, % at 7.7 µM | 2,000 tested, under 10 active;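 active = inhibition above the mean over all tested compounds plus 3 SD, which no compound reached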;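 note: 0% = integrase with antibodies and DMSO and 100% = antibodies without integrase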
IN-LEDGF confirm: inhibitors of HIV-1 IN-LEDGF/p75 DNA integration, confirmation, biochemical, TR-FRET. shares compounds with LEDGF integ inh. TR-FRET LEDGF/p75-dependent HIV-1 integration. inhibition, % at 3.7 µM. hit rate 36% among 2,000; in the data active = inhibition above about 14%
Starred values were filed as active, the others as inactive; nt = no result shown.

SMILES	ASAP1 inh	Casp6 inh	LEDGF integ inh	ARFGAP1 inhibitor	TDP2 inh	IN multimer act	TRFRET interf	IN-LEDGF confirm
O=C1Cc2ccccc2N1c1c(Cl)cccc1Cl	-13	nt	1	2	9	nt	nt	nt
O=C(O)/C(=C/c1ccco1)NC(=O)c1ccccc1	3	37*	27*	0	4	-2	8	7
CCC(C)(C)NC(=O)C(c1cccc(OC)c1OC)N(Cc1ccccc1)C(=O)CCC(=O)Nc1cc(C)on1 (stereo unspecified)	-8	0	3	-1	1	nt	nt	nt
O=C(CCSCc1cccc(Cl)c1)NC1CCCC1	-4	nt	51*	-1	-2	3	-17	5
Cc1cccc(N2CCN(C(=O)Cc3ccc(-n4c(=O)[nH]c5ccsc5c4=O)cc3)CC2C)c1 (stereo unspecified)	-10	5	-2	3	-5	nt	nt	nt
CCOC(=O)CSc1n[nH]c(=S)s1	-4	-1	2	0	5	nt	nt	nt
COc1ccc(NC(=O)CN(C)C(=O)c2cccc(Oc3ccccc3)c2)cc1	5	0	-7	3	-1	nt	nt	nt
Cc1cccc2c1NC(=O)C2=O	-2	28	9	3	5	nt	nt	nt
COc1ccc2nc(NC(=S)N(C)C)sc2c1	14	nt	17*	-10	-17	2	-12	16*
O=C1Nc2ccc(S(=O)(=O)N3CCCC3C(=O)O)c3cccc1c23 (stereo unspecified)	5	1	14*	12	-1	-2	10	-6
COC(=O)c1cccc(CN2C(=O)C(C)Sc3ccc(C#N)cc32)c1 (stereo unspecified)	-8	1	-2	2	6	nt	nt	nt
CCN1CCN(c2cc(C)c3cc(NC(=O)c4cccnc4Cl)ccc3n2)CC1	3	nt	1	7	-7	nt	nt	nt
CN(C)S(=O)(=O)N1CCC(CO)(Cc2cccc(C(F)(F)F)c2)CC1	4	0	32*	-4	-18	1	-3	-6
CCn1nc(NC(=O)c2ccncc2)c2cc3cc(C)ccc3nc21	16	nt	6	7	-16	nt	nt	nt
C[C@H]1CN([C@@H](C)CO)C(=O)c2cc(-c3cncnc3)cnc2O[C@H]1CN(C)C(=O)c1ccccc1F	nt	1	nt	nt	nt	nt	nt	nt
CN(CC(=O)Nc1ccc(Cl)c(Cl)c1)C(=O)c1ccccc1SCC(=O)N1CCCC1	-7	1	-4	-5	-2	nt	nt	nt
Cc1ccc(S(=O)(=O)Oc2ccc(/C=C3/C(=N)N4C(=NC3=O)SN=C4S(C)(=O)=O)cc2)cc1	-3	14	-2	-1	12	nt	nt	nt
Cc1cc(C(=O)COc2cccnc2[N+](=O)[O-])c(C)n1Cc1cccs1	-2	nt	14*	-1	10	2	-8	5
O=C(O)c1ccc(/C=N/Nc2ccc(Cl)nn2)cc1	-7	0	21*	1	-4	1	-5	1
O=c1c2c([N+](=O)[O-])cc([N+](=O)[O-])cc2nc2ccccn12	6	5	25*	-4	6	-1	3	19*
O=C(O)c1cc(-c2ccc(/C=C3\NC(=O)N(c4ccc(Cl)cc4)C3=O)o2)ccc1Cl	-1	40*	15*	-7	3	1	-7	27*
